Assay results published in ChEMBL document CHEMBL1629527, “In vitro antifungal activities of bis(alkylpyridinium)alkane compounds against pathogenic yeasts and molds” (Antimicrob Agents Chemother, 2010).

What was measured:
Rhizopus arrhizus [1] = test: Antifungal activity against Rhizopus oryzae 05-203111 after 48 to 72 hrs; assay type: functional
Method in brief: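 After the broth microdilution MIC read, suspension from every well without visible growth was plated onto Sabouraud dextrose agar and incubated at 35°C, up to 7 days for molds. MFC was taken as the lowest drug concentration with no colonies.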

Cryptococcus neoformans [2] = test: Antifungal activity against Cryptococcus neoformans 05-202523 after 48 to 72 hrs; assay type: functional
Method in brief: (§1)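 MFC: after the MIC read, 30-μl aliquots from each well without visible growth were plated onto Sabouraud dextrose agar and incubated at 35°C. Reading was at 48–72 h for yeasts and up to 7 days for molds. MFC was the lowest concentration with no colonies.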

Aspergillus terreus [3] = test: Antifungal activity against Aspergillus terreus 05-202844 after 48 to 72 hrs; assay type: functional; method in brief: as §1
Exophiala spinifera = test: Antifungal activity against Exophiala spinifera 03-200803 after 24 to 72 hrs by broth microdilution method; assay type: functional
Method in brief: (§2)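 Mold isolates subcultured on potato dextrose agar, then tested by CLSI M38-A2 broth microdilution in RPMI 1640 (L-glutamine, no bicarbonate) buffered to pH 7.0 with 0.165 M MOPS. Compounds were dissolved in water and tested at a final 0.175–87.5 μM. Plates were incubated at 35°C. MIC was read visually as the lowest concentration giving 100% inhibition versus the growth control. Each isolate was run in duplicate in two independent experiments.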

Fusarium solani = test: Antifungal activity against Fusarium solani 04-203102 after 24 to 72 hrs by broth microdilution method; assay type: functional; method in brief: as §2
[4] = Antifungal activity against Paecilomyces lilacinus 05-200601 after 24 to 72 hrs by broth microdilution method; assay type: functional; conditions: Purpureocillium lilacinum; method in brief: as §2
Rhizopus arrhizus [5] = test: Antifungal activity against Rhizopus oryzae 05-203111 after 24 to 72 hrs by broth microdilution method; assay type: functional; method in brief: as §2
Candida albicans [6] = test: Antifungal activity against Candida albicans ATCC 90028 after 48 to 72 hrs; assay type: functional; method in brief: as §1
Pichia kudriavzevii [7] = test: Antifungal activity against Candida krusei […] after 48 to 72 hrs; assay type: functional; method in brief: as §1
Pichia kudriavzevii [8] = test: Antifungal activity against Candida krusei 04-202328 after 48 to 72 hrs; assay type: functional
Method in brief: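 CLSI M27-A3 broth microdilution for yeasts in RPMI 1640 with L-glutamine and no bicarbonate, buffered with 0.165 M MOPS to pH 7.0. Compounds were dissolved in water and tested at 0.175–87.5 μM final, 35°C. MIC was read visually at 24–72 h as 100% inhibition versus growth control. For MFC, 30 μl from clear wells went onto SDA at 35°C for 48–72 h, reading the lowest concentration without colonies. Duplicates, two independent runs.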

Candida parapsilosis [9] = test: Antifungal activity against Candida parapsilosis ATCC 22019 after 48 to 72 hrs; assay type: functional; conditions: Lodderomyces parapsilosis; method in brief: as §1
Aspergillus fumigatus [10] = test: Antifungal activity against Aspergillus fumigatus 05-203114 after 24 to 72 hrs by broth microdilution method; assay type: functional
Method in brief: (§3)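 Broth microdilution MIC per CLSI M27-A3 (yeasts) or M38-A2 (molds). RPMI 1640 with L-glutamine, without bicarbonate, buffered to pH 7.0 with 0.165 M MOPS. Final test range for the compounds was 0.175–87.5 μM. Incubation at 35°C with visual reading at 24–72 h. MIC was the lowest concentration giving 100% inhibition versus the growth control (azoles 50% or 100%, by organism). Each isolate was run in duplicate in two independent experiments.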

Aspergillus flavus [11] = test: Antifungal activity against Aspergillus flavus ATCC 204304 after 24 to 72 hrs by broth microdilution method; assay type: functional; method in brief: as §3
Aspergillus flavus [12] = test: Antifungal activity against Aspergillus flavus 05-203758 after 24 to 72 hrs by broth microdilution method; assay type: functional; method in brief: as §3
Aspergillus terreus [13] = test: Antifungal activity against Aspergillus terreus 05-202844 after 24 to 72 hrs by broth microdilution method; assay type: functional; method in brief: as §3
Lomentospora prolificans = test: Antifungal activity against Scedosporium prolificans 05-203060 after 24 to 72 hrs by broth microdilution method; assay type: functional; method in brief: as §2
Scedosporium apiospermum = test: Antifungal activity against Scedosporium apiospermum 05-203100 after 24 to 72 hrs by broth microdilution method; assay type: functional; method in brief: as §2
[14] = test system: Cunninghamella bertholletiae; test: Antifungal activity against Cunninghamella bertholletiae 99-12187 after 24 to 72 hrs by broth microdilution method; assay type: functional; method in brief: as §3
Lichtheimia corymbifera = test: Antifungal activity against Absidia corymbifera 04-200170 after 24 to 72 hrs by broth microdilution method; assay type: functional; method in brief: as §3
Aspergillus fumigatus [15] = test: Antifungal activity against Aspergillus fumigatus ATCC 204305 after 24 to 72 hrs by broth microdilution method; assay type: functional; method in brief: as §3
[16] = test system: Cryptococcus gattii species complex; test: Antifungal activity against Cryptococcus gattii 05-200122 after 24 to 72 hrs by broth microdilution method; assay type: functional, Cryptococcus bacillisporus; method in brief: as §3
Cryptococcus neoformans [17] = test: Antifungal activity against Cryptococcus neoformans 05-202523 after 24 to 72 hrs by broth microdilution method; assay type: functional; method in brief: as §3
Cryptococcus neoformans [18] = test: Antifungal activity against Cryptococcus neoformans ATCC 90112 after 24 to 72 hrs by broth microdilution method; assay type: functional; method in brief: as §3
Candida tropicalis = test: Antifungal activity against Candida tropicalis 04-202361 after 24 to 72 hrs by broth microdilution method; assay type: functional; method in brief: as §3
Nakaseomyces glabratus [19] = test: Antifungal activity against Candida glabrata 04-202345 after 24 to 72 hrs by broth microdilution method; assay type: functional; method in brief: as §3
Candida parapsilosis [20] = test: Antifungal activity against Candida parapsilosis 04-202398 after 24 to 72 hrs by broth microdilution method; assay type: functional; conditions: Lodderomyces parapsilosis; method in brief: as §3
Pichia kudriavzevii [21] = test: Antifungal activity against Candida krusei ATCC 9258 after 24 to 72 hrs by broth microdilution method; assay type: functional; method in brief: as §3
Pichia kudriavzevii [22] = test: Antifungal activity against Candida krusei 04-202328 after 24 to 72 hrs by broth microdilution method; assay type: functional; method in brief: as §3
Candida parapsilosis [23] = test: Antifungal activity against Candida parapsilosis ATCC 22019 after 24 to 72 hrs by broth microdilution method; assay type: functional; conditions: Lodderomyces parapsilosis; method in brief: as §3
Pichia kudriavzevii [24] = test: Antifungal activity against Candida krusei ATCC 6258 after 24 to 72 hrs by broth microdilution method; assay type: functional; method in brief: as §3
Candida albicans [25] = test: Antifungal activity against Candida albicans ATCC 10231 after 24 to 72 hrs by broth microdilution method; assay type: functional; method in brief: as §3
Candida albicans [26] = test: Antifungal activity against Candida albicans ATCC 90028 after 24 to 72 hrs by broth microdilution method; assay type: functional; method in brief: as §3
Nakaseomyces glabratus [27] = test: Antifungal activity against Candida glabrata 04-202345 after 48 to 72 hrs; assay type: functional; method in brief: as §1
[28] = Antifungal activity against Exophiala jeanselmei 03-200268 after 24 to 72 hrs by broth microdilution method; assay type: functional; method in brief: as §3

MIC (Exophiala spinifera): 1.48 µg/mL
MIC (Fusarium solani): 47.3 µg/mL
MIC [4]: > 47.3 µg/mL
MIC (Rhizopus arrhizus [5]): 5.9 µg/mL
MIC (Aspergillus fumigatus [10]): > 47.3 µg/mL
MIC (Aspergillus flavus [11]): > 47.3 µg/mL
MIC (Aspergillus flavus [12]): > 47.3 µg/mL
MIC (Aspergillus terreus [13]): 2.96 µg/mL
MIC (Lomentospora prolificans): 2.96 µg/mL
MIC (Scedosporium apiospermum): 11.8 µg/mL
MIC [14]: > 47.3 µg/mL
MIC (Lichtheimia corymbifera): > 47.3 µg/mL
MIC (Aspergillus fumigatus [15]): > 47.3 µg/mL
MIC [16]: 1.48 µg/mL
MIC (Cryptococcus neoformans [17]): 11.8 µg/mL
MIC (Cryptococcus neoformans [18]): 2.96 µg/mL
MIC (Candida tropicalis): 2.96 µg/mL
MIC (Nakaseomyces glabratus [19]): 1.48 µg/mL
MIC (Candida parapsilosis [20]): > 47.3 µg/mL
MIC (Pichia kudriavzevii [21]): 11.8 µg/mL
MIC (Pichia kudriavzevii [22]): 23.7 µg/mL
MIC (Candida parapsilosis [23]): 1.48 µg/mL
MIC (Pichia kudriavzevii [24]): 23.7 µg/mL
MIC (Candida albicans [25]): 2.96 µg/mL
MIC (Candida albicans [26]): 2.96 µg/mL
MIC [28]: 2.96 µg/mL
SMILES: CC(C)CCc1cc[n+](CCCCCCCCCCCC[n+]2ccc(CCC(C)C)cc2)cc1.[Cl-].[Cl-]
MFC (Rhizopus arrhizus [1]): 23.7 µg/mL
MFC (Cryptococcus neoformans [2]): 47.3 µg/mL
MFC (Aspergillus terreus [3]): 5.9 µg/mL
MFC (Candida albicans [6]): 5.9 µg/mL
MFC (Pichia kudriavzevii [7]): 23.7 µg/mL
MFC (Pichia kudriavzevii [8]): 47.3 µg/mL
MFC (Candida parapsilosis [9]): 2.96 µg/mL
MFC (Nakaseomyces glabratus [27]): 5.9 µg/mL
